Measurements reported in ChEMBL document CHEMBL3102828, “Synthesis and antibacterial activity of a series of novel 9-O-acetyl- 4'-substituted 16-membered macrolides derived from josamycin” (2014).
Values after ≈ are worked out from the molar mass of the structure shown.

What was measured:
Assay type in all cases: functional
[1] = system: Staphylococcus epidermidis; assay: Antimicrobial activity against methicillin-sensitive Staphylococcus epidermidis 09-9 by broth microdilution method
How it was run: (§1)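 MICs determined by broth microdilution as recommended by CLSI. Tested against a panel of five S. aureus strains and three S. epidermidis strains. ATCC 29213, 15 and 09–06 are methicillin-sensitive S. aureus. Josamycin served as the reference.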

[2] = system: Staphylococcus epidermidis; assay: Antimicrobial activity against methicillin-resistant Staphylococcus epidermidis 09-3 by broth microdilution method
How it was run: (§2)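 MIC read-out from broth microdilution performed according to CLSI recommendations; each strain was tested in vitro alongside the parent macrolide reference.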

[3] = system: Staphylococcus epidermidis; assay: Antimicrobial activity against methicillin-sensitive Staphylococcus epidermidis ATCC 12228 by broth microdilution method; how it was run: as §1
Staphylococcus aureus [4] = assay: Antimicrobial activity against methicillin-resistant Staphylococcus aureus 09-13 by broth microdilution method; how it was run: as §2
Staphylococcus aureus [5] = assay: Antimicrobial activity against methicillin-sensitive Staphylococcus aureus 09-6 by broth microdilution method; how it was run: as §1
Staphylococcus aureus [6] = assay: Antimicrobial activity against methicillin-sensitive Staphylococcus aureus 15 by broth microdilution method; how it was run: as §1
Staphylococcus aureus [7] = assay: Antimicrobial activity against methicillin-resistant Staphylococcus aureus ATCC 33591 by broth microdilution method; how it was run: as §2
Staphylococcus aureus [8] = assay: Antimicrobial activity against methicillin-sensitive Staphylococcus aureus ATCC 29213 by broth microdilution method; how it was run: as §1

Row | Compound | MIC [1] [µg/mL] | MIC [2] [µg/mL] | MIC [3] [µg/mL] | MIC (Staphylococcus aureus [4]) [µg/mL] | MIC (Staphylococcus aureus [5]) [µg/mL] | MIC (Staphylococcus aureus [6]) [µg/mL] | MIC (Staphylococcus aureus [7]) [µg/mL] | MIC (Staphylococcus aureus [8]) [µg/mL]
1 | CO[C@H]1/C=C\C(=O)O[C@H](C)C/C=C/C=C/[C@H](OC(C)=O)[C@H](C)C[C@H](CC=O)[C@@H]1O[C@@H]1O[C@H](C)[C@@H](O)[C@H](N(C)C)[C@H]1O | 64 (≈ 110 µM) | > 64 | 64 (≈ 110 µM) | > 64 | > 64 | > 64 | > 64 | > 64
2 | CO[C@H]1/C=C\C(=O)O[C@H](C)C/C=C/C=C/[C@H](O)[C@H](C)C[C@H](CC=O)[C@@H]1O[C@@H]1O[C@H](C)[C@@H](O)[C@H](N(C)C)[C@H]1O | > 32 | > 32 | > 32 | > 32 | > 32 | > 32 | > 32 | > 32
3 | CO[C@@H]1[C@@H](O[C@@H]2O[C@H](C)[C@@H](OC(=O)Nc3ccc(C(F)(F)F)cc3)[C@H](N(C)C)[C@H]2O)[C@@H](CC=O)C[C@@H](C)[C@@H](OC(C)=O)/C=C/C=C/C[C@@H](C)OC(=O)C[C@H]1OC(C)=O | > 64 | > 64 | > 64 | > 64 | > 64 | > 64 | > 64 | > 64
4 | CO[C@H]1/C=C\C(=O)O[C@H](C)C/C=C/C=C/[C@H](OC(C)=O)[C@H](C)C[C@H](CC=O)[C@@H]1O[C@@H]1O[C@H](C)[C@@H](OC(=O)Nc2ccc(C(F)(F)F)cc2)[C@H](N(C)C)[C@H]1O | > 64 | > 64 | > 64 | > 64 | > 64 | > 64 | > 64 | > 64
5 | CO[C@H]1/C=C\C(=O)O[C@H](C)C/C=C/C=C/[C@H](O)[C@H](C)C[C@H](CC=O)[C@@H]1O[C@@H]1O[C@H](C)[C@@H](OC(=O)Nc2ccc(C(F)(F)F)cc2)[C@H](N(C)C)[C@H]1O | > 64 | > 64 | > 64 | > 64 | > 64 | > 64 | > 64 | > 64
6 | CO[C@@H]1[C@@H](O[C@@H]2O[C@H](C)[C@@H](OC(=O)c3ccccc3)[C@H](N(C)C)[C@H]2O)[C@@H](CC=O)C[C@@H](C)[C@@H](OC(C)=O)/C=C/C=C/C[C@@H](C)OC(=O)C[C@H]1OC(C)=O | 8 (≈ 10.7 µM) | > 64 | 8 (≈ 10.7 µM) | > 64 | 8 (≈ 10.7 µM) | 8 (≈ 10.7 µM) | > 64 | 8 (≈ 10.7 µM)
7 | COc1ccc(C(=O)O[C@H]2[C@H](N(C)C)[C@@H](O)[C@H](O[C@H]3[C@@H](CC=O)C[C@@H](C)[C@@H](OC(C)=O)/C=C/C=C/C[C@@H](C)OC(=O)C[C@@H](OC(C)=O)[C@@H]3OC)O[C@@H]2C)cc1 | 8 (≈ 10.3 µM) | > 64 | 8 (≈ 10.3 µM) | > 64 | 8 (≈ 10.3 µM) | 8 (≈ 10.3 µM) | > 64 | 8 (≈ 10.3 µM)
8 | CO[C@@H]1[C@@H](O[C@@H]2O[C@H](C)[C@@H](OC(=O)c3ccc([N+](=O)[O-])cc3)[C@H](N(C)C)[C@H]2O)[C@@H](CC=O)C[C@@H](C)[C@@H](OC(C)=O)/C=C/C=C/C[C@@H](C)OC(=O)C[C@H]1OC(C)=O | 32 (≈ 40.5 µM) | > 64 | 32 (≈ 40.5 µM) | > 64 | 32 (≈ 40.5 µM) | > 64 | > 64 | 32 (≈ 40.5 µM)
9 | CO[C@@H]1[C@@H](O[C@@H]2O[C@H](C)[C@@H](OC(=O)/C=C/c3ccccc3)[C@H](N(C)C)[C@H]2O)[C@@H](CC=O)C[C@@H](C)[C@@H](OC(C)=O)/C=C/C=C/C[C@@H](C)OC(=O)C[C@H]1OC(C)=O | 4 (≈ 5.18 µM) | > 32 | 4 (≈ 5.18 µM) | > 32 | 8 (≈ 10.4 µM) | > 32 | > 32 | 8 (≈ 10.4 µM)
10 | CO[C@@H]1[C@@H](O[C@@H]2O[C@H](C)[C@@H](OC(=O)/C=C/c3ccnc4ccccc34)[C@H](N(C)C)[C@H]2O)[C@@H](CC=O)C[C@@H](C)[C@@H](OC(C)=O)/C=C/C=C/C[C@@H](C)OC(=O)C[C@H]1OC(C)=O | 8 (≈ 9.72 µM) | > 64 | 8 (≈ 9.72 µM) | > 64 | 8 (≈ 9.72 µM) | 16 (≈ 19.4 µM) | > 64 | 8 (≈ 9.72 µM)
11 | CO[C@@H]1[C@@H](O[C@@H]2O[C@H](C)[C@@H](OC(=O)CCc3ccccc3)[C@H](N(C)C)[C@H]2O)[C@@H](CC=O)C[C@@H](C)[C@@H](OC(C)=O)/C=C/C=C/C[C@@H](C)OC(=O)C[C@H]1OC(C)=O | 4 (≈ 5.17 µM) | > 32 | 4 (≈ 5.17 µM) | > 32 | 4 (≈ 5.17 µM) | 8 (≈ 10.3 µM) | > 32 | 4 (≈ 5.17 µM)
12 | CCCC(=O)O[C@H]1[C@H](N(C)C)[C@@H](O)[C@H](O[C@H]2[C@@H](CC=O)C[C@@H](C)[C@@H](OC(C)=O)/C=C/C=C/C[C@@H](C)OC(=O)C[C@@H](OC(C)=O)[C@@H]2OC)O[C@@H]1C | 4 (≈ 5.62 µM) | > 64 | 4 (≈ 5.62 µM) | > 64 | 4 (≈ 5.62 µM) | 4 (≈ 5.62 µM) | > 64 | 4 (≈ 5.62 µM)
13 | CO[C@@H]1[C@@H](O[C@@H]2O[C@H](C)[C@@H](OC(=O)CC(C)C)[C@H](N(C)C)[C@H]2O)[C@@H](CC=O)C[C@@H](C)[C@@H](OC(C)=O)/C=C/C=C/C[C@@H](C)OC(=O)C[C@H]1OC(C)=O | 8 (≈ 11 µM) | > 64 | 8 (≈ 11 µM) | > 64 | 8 (≈ 11 µM) | 8 (≈ 11 µM) | > 64 | 8 (≈ 11 µM)
14 | CO[C@@H]1[C@@H](O[C@@H]2O[C@H](C)[C@@H](O)[C@H](N(C)C)[C@H]2O)[C@@H](CC=O)C[C@@H](C)[C@@H](OC(C)=O)/C=C/C=C/C[C@@H](C)OC(=O)C[C@H]1OC(C)=O | 16 (≈ 24.9 µM) | > 32 | 16 (≈ 24.9 µM) | > 32 | 16 (≈ 24.9 µM) | 16 (≈ 24.9 µM) | > 32 | 16 (≈ 24.9 µM)
15 | CO[C@@H]1[C@@H](O[C@@H]2O[C@H](C)[C@@H](O[C@H]3C[C@@](C)(O)[C@@H](OC(=O)CC(C)C)[C@H](C)O3)[C@H](N(C)C)[C@H]2O)[C@@H](CC=O)C[C@@H](C)[C@@H](O)/C=C/C=C/C[C@@H](C)OC(=O)C[C@H]1OC(C)=O [JOSAMYCIN] | 2 (≈ 2.42 µM) | > 32 | 1 (≈ 1.21 µM) | 32 (≈ 38.6 µM) | 1 (≈ 1.21 µM) | 2 (≈ 2.42 µM) | > 32 | 1 (≈ 1.21 µM)
